From ChEMBL document CHEMBL4145601, “Novel Nitric Oxide Donors of Phenylsulfonylfuroxan and 3-Benzyl Coumarin Derivatives as Potent Antitumor Agents” (ACS Med Chem Lett, 2018)
Active and inactive are the calls of the source. No cut-off for these calls is given here.

Experiments:
WI-38 = test: Cytotoxicity against human WI38 cells after 72 hrs by MTS assay; assay type: cell-based; conditions: WI-38, 72 h
Summary of the method: (§1)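 Non-tumour human cells were HUVEC (umbilical vein endothelial), T29 (immortalized, nontumorigenic ovarian epithelial), WI-38 (lung fibroblasts) and MCF-10A (nontumorigenic breast epithelial). Viability was read by tetrazolium assay. IC50 is the mean of triplicate determinations.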

HeLa = test: Antiproliferative activity against human HeLa cells after 48 hrs by MTT assay; assay type: functional, cell-based
Summary of the method: (§2)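 Human tumour lines were HeLa (cervical), SKOV3, OVCA429, OVCA433 and A2780 (ovarian), A549 (non-small cell lung), MDA-MB-231 and MCF-7 (breast), and KB (oral epidermoid). Antiproliferation was read by MTT assay. IC50 is the mean of triplicate determinations.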

SK-OV-3 = test: Antiproliferative activity against human SKOV3 cells after 48 hrs by MTT assay; assay type: functional, cell-based; conditions: SK-OV-3, 48 h; summary of the method: as §2
A549 = test: Antiproliferative activity against human A549 cells after 48 hrs by MTT assay; assay type: functional, cell-based; conditions: A549, 48 h; summary of the method: as §2
[1] = Antiproliferative activity against human OVCA429 cells after 48 hrs by MTT assay; assay type: functional, cell-based; conditions: OVCA429, 48 h; summary of the method: as §2
[2] = Antiproliferative activity against human OVCA433 cells after 48 hrs by MTT assay; assay type: functional, cell-based; conditions: OVCA433, 48 h; summary of the method: as §2
A2780 [3] = test: Antiproliferative activity against human A2780 cells after 48 hrs by MTT assay; assay type: functional, cell-based; conditions: A2780, 48 h; summary of the method: as §2
MDA-MB-231 = test: Antiproliferative activity against human MDA-MB-231 cells after 48 hrs by MTT assay; assay type: functional, cell-based; conditions: MDA-MB-231, 48 h
MCF7 = test: Antiproliferative activity against human MCF7 cells after 48 hrs by MTT assay; assay type: functional, cell-based; conditions: MCF7, 48 h; summary of the method: as §2
KB = test: Antiproliferative activity against human KB cells after 48 hrs by MTT assay; assay type: functional, cell-based; summary of the method: as §2
MV4-11 = test: Antiproliferative activity against human MV411 cells after 72 hrs by MTS assay; assay type: functional, cell-based; conditions: MV4-11, 72 h
Summary of the method: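 Human myeloid leukaemia MV-4-11 cells; antiproliferation read by MTS assay. IC50 is the mean of triplicate determinations.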

MM1.S = test: Antiproliferative activity against human MM1S cells after 72 hrs by MTS assay; assay type: functional, cell-based
[4] = Antiproliferative activity against human A2780/CDDP cells after 48 hrs by MTT assay; assay type: functional, cell-based
Summary of the method: (§3)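 Drug-resistant human tumour lines were A2780/CDDP (cisplatin-resistant ovarian), MDA-MB-231/Gem (gemcitabine-resistant breast), MCF-7/ADR and KB-V. Antiproliferation was read by MTT assay. IC50 is the mean of triplicate determinations.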

[5] = Antiproliferative activity against human MDA-MB-231/Gem cells after 48 hrs by MTT assay; assay type: functional, cell-based
NCI/ADR-RES = test: Antiproliferative activity against human MCF7/ADR cells after 48 hrs by MTT assay; assay type: functional, cell-based; summary of the method: as §3
[6] = Antiproliferative activity against human KBV cells after 48 hrs by MTT assay; assay type: functional, cell-based; summary of the method: as §3
[7] = Selectivity ratio of IC50 for human A2780 cells to IC50 for A2780/CDDP cells; assay type: functional
Summary of the method: (§4)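 Selectivity ratio = IC50 in the drug-sensitive parent line / IC50 in its resistant subline (A2780 vs A2780/CDDP, MDA-MB-231 vs MDA-MB-231/Gem, MCF-7 vs MCF-7/ADR, KB vs KB-V). Each IC50 came from MTT assays, mean of triplicates.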

[8] = Selectivity ratio of IC50 for human MDA-MB-231 cells to IC50 for MDA-MB-231/Gem cells; assay type: functional; summary of the method: as §4
[9] = Selectivity ratio of IC50 for human MCF7 cells to IC50 for MCF7/ADR cells; assay type: functional; summary of the method: as §4
[10] = Selectivity ratio of IC50 for human KB cells to IC50 for KBV cells; assay type: functional; summary of the method: as §4
HUVEC = test: Cytotoxicity against HUVEC after 48 hrs by MTT assay; assay type: cell-based; conditions: Homo sapiens; summary of the method: as §1
[11] = Cytotoxicity against human T29 cells after 48 hrs by MTT assay; assay type: cell-based; conditions: T29, 48 h; summary of the method: as §1
[12] = Drug metabolism in human A2780 cells assessed as nitric oxide release at 100 uM after 150 mins by Griess assay; assay type: ADME, cell-based; conditions: a2780, 2.5 h
[13] = target: Dual specificity mitogen-activated protein kinase kinase; MEK1/2 (Homo sapiens) (UniProt P36507+Q02750); test: Inhibition of MEK (unknown origin); assay type: protein assay
Chain of Dual specificity mitogen-activated protein kinase kinase; MEK1/2 (Homo sapiens) (P36507 whole entry, looked up): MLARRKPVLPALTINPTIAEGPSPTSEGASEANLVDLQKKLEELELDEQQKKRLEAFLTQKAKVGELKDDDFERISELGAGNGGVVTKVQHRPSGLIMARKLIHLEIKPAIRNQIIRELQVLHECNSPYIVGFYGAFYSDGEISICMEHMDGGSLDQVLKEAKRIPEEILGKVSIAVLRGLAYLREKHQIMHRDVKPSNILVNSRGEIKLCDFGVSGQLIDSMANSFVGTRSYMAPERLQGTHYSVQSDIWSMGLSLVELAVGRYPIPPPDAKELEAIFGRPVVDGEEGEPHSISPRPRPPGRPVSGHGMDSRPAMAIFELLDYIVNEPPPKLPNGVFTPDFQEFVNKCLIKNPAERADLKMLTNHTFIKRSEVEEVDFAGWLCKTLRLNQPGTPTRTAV
Chain of Dual specificity mitogen-activated protein kinase kinase; MEK1/2 (Homo sapiens) (Q02750 whole entry, looked up): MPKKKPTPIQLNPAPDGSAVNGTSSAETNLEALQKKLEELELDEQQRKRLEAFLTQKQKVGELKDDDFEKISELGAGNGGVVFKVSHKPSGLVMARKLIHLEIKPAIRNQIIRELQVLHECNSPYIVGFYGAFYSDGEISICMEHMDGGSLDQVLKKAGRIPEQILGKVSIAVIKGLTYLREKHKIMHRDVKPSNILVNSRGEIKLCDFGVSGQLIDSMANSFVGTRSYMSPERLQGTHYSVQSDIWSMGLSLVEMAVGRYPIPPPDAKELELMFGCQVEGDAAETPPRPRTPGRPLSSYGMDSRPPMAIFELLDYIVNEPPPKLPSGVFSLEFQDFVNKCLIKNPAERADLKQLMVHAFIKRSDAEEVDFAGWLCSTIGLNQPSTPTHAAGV

MCF-10A = test: Cytotoxicity against human MCF10A cells after 72 hrs by MTS assay; assay type: cell-based; summary of the method: as §1
A2780 [14] = test: Induction of apoptosis in human A2780 cells assessed as increase in late apoptotic cells at 10 to 20 nM measured after 24 hrs by Annexin-V-FITC/propidium iodide staining based flow cytometric method; assay type: functional, cell-based
A2780 [15] = test: Induction of apoptosis in human A2780 cells assessed as increase in early apoptotic cells at 10 to 20 nM measured after 24 hrs by Annexin-V-FITC/propidium iodide staining based flow cytometric method; assay type: functional, cell-based
[16] = Resistance ratio of IC50 for human MDA-MB-231/Gem cells to IC50 for human MDA-MB-231 cells; assay type: functional
Summary of the method: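 Resistance ratio = IC50 in the resistant line / IC50 in the drug-sensitive parent line. Each IC50 came from MTT assays, mean of triplicate determinations.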

| Compound | IC50 (HeLa) | IC50 (SK-OV-3) | IC50 (A549) | IC50 (A2780 [3]) | IC50 (MDA-MB-231) | IC50 (MCF7) | IC50 (KB) | IC50 (MV4-11) | IC50 (MM1.S) | Drug metabolism [12] | IC50 (WI-38) | IC50 [1] | IC50 [2] | IC50 [4] | IC50 [5] | IC50 (NCI/ADR-RES) | IC50 [6] | Ratio IC50 [7] | IC50 (HUVEC) | IC50 [11] | further results |
| --- | --- | --- | --- | --- | --- | --- | --- | --- | --- | --- | --- | --- | --- | --- | --- | --- | --- | --- | --- | --- | --- |
| CNS(=O)(=O)Nc1cccc(Cc2c(C)c3ccc(OCCOc4no[n+]([O-])c4S(=O)(=O)c4ccccc4)cc3oc2=O)c1 | 15.4 nM | 19.2 nM | 7.9 nM | 10.2 nM | 1.1 nM | 3130 nM | 1140 nM | 66.3 nM | 24 nM | Metabolite_Detected | 1360 nM | 6.1 nM | 16.3 nM | 47.2 nM | 50.4 nM | 50.1 nM | 65.4 nM | 0.2 | 190 nM | > 5000 nM | Ratio IC50 [8]: 0.02; Ratio IC50 [9]: 62.5; Ratio IC50 [10]: 17.5; inhibition [13]: inactive |
| COc1cccc2c1C(=O)c1c(O)c3c(c(O)c1C2=O)C[C@@](O)(C(=O)CO)C[C@@H]3O[C@H]1C[C@H](N)[C@H](O)[C@H](C)O1 [DOXORUBICIN] |  |  |  |  |  |  |  |  |  |  |  |  |  |  |  | > 100000 nM |  |  |  |  |  |
| Cc1cc(=O)oc2cc(OCCOc3no[n+]([O-])c3S(=O)(=O)c3ccccc3)ccc12 | 62.2 nM | 47.3 nM | 45.8 nM | 20.9 nM |  | 445 nM | 127 nM | 28.3 nM | 21 nM | Metabolite_Detected | 90 nM | 41.1 nM | 131 nM | 85.7 nM |  | 157 nM | 24.9 nM |  | 130 nM | 1800 nM | IC50 (MCF-10A): 660 nM; Activity (A2780 [14]): Active |
| COc1cc(OCCOc2no[n+]([O-])c2S(=O)(=O)c2ccccc2)ccc1C(=O)/C=C/c1ccc(F)cc1 | 6.9 nM | 25 nM | 3.5 nM | 14.5 nM | 1.4 nM | 1410 nM | 1660 nM | 29.6 nM | 25 nM | Metabolite_Detected | 560 nM | 4 nM | 6.6 nM | 34.1 nM | 93 nM | 47.9 nM | 10.1 nM | 0.4 | 360 nM | 3500 nM | Ratio IC50 [8]: 0.02; Ratio IC50 [9]: 29.5; Ratio IC50 [10]: 164.9; inhibition [13]: inactive; Activity (A2780 [15]): Active |

Now from value to compound, other results behind:

| IC50 (HeLa) | IC50 (SK-OV-3) | IC50 (A549) | IC50 (A2780 [3]) | IC50 (MDA-MB-231) | IC50 (MCF7) | IC50 (KB) | IC50 (MV4-11) | IC50 (MM1.S) | Drug metabolism [12] | Compound | IC50 (WI-38) | IC50 [1] | IC50 [2] | IC50 [4] | IC50 [5] | IC50 (NCI/ADR-RES) | IC50 [6] | Ratio IC50 [7] | IC50 (HUVEC) | IC50 [11] | further results |
| --- | --- | --- | --- | --- | --- | --- | --- | --- | --- | --- | --- | --- | --- | --- | --- | --- | --- | --- | --- | --- | --- |
|  |  |  |  |  |  |  | > 20000 nM |  |  | Nc1cccc2c1CN(C1CCC(=O)NC1=O)C2=O (stereo not given) [LENALIDOMIDE] | > 20000 nM |  |  |  |  |  |  |  |  |  | IC50 (MCF-10A): > 20000 nM |
|  |  |  |  | 36.4 nM |  |  |  |  |  | Nc1ccn([C@@H]2O[C@H](CO)[C@@H](O)C2(F)F)c(=O)n1 [GEMCITABINE] |  |  |  |  | > 50000 nM |  |  |  |  |  | Ratio IC50 [16]: >1373 |
